The text below walks through data of ChEMBL document CHEMBL1148711, “Naphthalen-1-yl-(4-pentyloxynaphthalen-1-yl)methanone: a potent, orally bioavailable human CB1/CB2 dual agonist with antihyperalgesic properties and restricted central nervous system penetration” (J Med Chem, 2007).

SMILES strings stand for the structures.

Data set [1] has as its target T1, Cannabinoid receptor 2 (Homo sapiens, UniProt P34972). In words: Agonist activity at human CB2 receptor expressed in CHOK1 cells assessed as reversal of forskolin-evoked cAMP accumulation relative to CP-55940. Particulars: CHO-K1. It counts as functional, cell-based. In a few lines: (§1)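 CHO cells expressing human CB2 were stimulated with forskolin, and agonist reversal of cyclic AMP accumulation was measured. Potency is given as mean ± SEM of 3–13 independent measurements. Emax is the maximal reversal, expressed as a percentage of the value obtained with a reference agonist.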

The species named for data set [2] is Rattus norvegicus. Briefly: Antihyperalgesic activity in rat assessed as reversal of hyperalgesia. The data set is classed as functional. The procedure, abridged: (§2)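 Rat model of neuropathic mechanical hyperalgesia with oral dosing. Read-out was paw withdrawal threshold of the ipsilateral paw, followed from 1 h after dosing, with 12 animals per group, as mean ± SEM. Groups were compared with vehicle by ANOVA and Tukey's HSD.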

Data set [3] has as its target Cannabinoid receptor 1 (Homo sapiens, UniProt P21554). Briefly: Displacement of [3H]CP-55940 from human CB1 receptor expressed in HEK293 cells. It counts as cell-based.
Data set [4] addresses T1, Cannabinoid receptor 2. Briefly: Displacement of [3H]CP-55940 human CB2 receptor expressed in CHOK1 cells. The data set is classed as cell-based, CHO-K1. The procedure, abridged: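 Human CB2 expressed in CHO cells. Values are the mean ± SEM of at least three determinations, derived by logistic curve fitting.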
The target in a further data set is Cytochrome P450 2D6 (Homo sapiens, UniProt P10635). Briefly: Inhibition of CYP2D6 in human liver microsomes. It counts as ADME, Microsome.
Data set [5] is described as follows: AUC (0 to infinity) in Wistar rat at 1 mg/kg, iv. Further details: time infinity, dose 1 mg/kg, route intravenous. The settings on record: plasma. It counts as ADME, organism-based. The procedure, abridged: (§3)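 Wistar rats dosed once iv at 1 mg/kg or orally at 3.4 mg/kg. Plasma parameters (half-life, steady-state volume of distribution, total clearance, AUC0-∞, Tmax, Cmax) were derived from the concentration–time profiles. Absolute oral bioavailability was calculated from the po and iv AUC0-∞.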

In a further data set the target is Cytochrome P450 3A4 (Homo sapiens, UniProt P08684). In words: Inhibition of CYP3A4 in human liver microsomes. It counts as ADME, Microsome.
Data set [6] in a line: AUC (0 to infinity) in Wistar rat at 3.4 mg/kg, po. Further details: time infinity, dose 3.4 mg/kg, route oral. It counts as ADME, organism-based. Particulars: plasma. The procedure, abridged:
as §3

Data set [7] deals with T1, Cannabinoid receptor 2. In words: Agonist activity at human CB2 receptor expressed in CHOK1 cells assessed as reversal of forskolin-evoked cAMP accumulation. The data set is classed as functional, cell-based, CHO-K1. In a few lines: as §1
The target in the next data set is T2, Cytochrome P450 2C8 (Homo sapiens, UniProt P10632).
T2 sequence (P10632 whole entry): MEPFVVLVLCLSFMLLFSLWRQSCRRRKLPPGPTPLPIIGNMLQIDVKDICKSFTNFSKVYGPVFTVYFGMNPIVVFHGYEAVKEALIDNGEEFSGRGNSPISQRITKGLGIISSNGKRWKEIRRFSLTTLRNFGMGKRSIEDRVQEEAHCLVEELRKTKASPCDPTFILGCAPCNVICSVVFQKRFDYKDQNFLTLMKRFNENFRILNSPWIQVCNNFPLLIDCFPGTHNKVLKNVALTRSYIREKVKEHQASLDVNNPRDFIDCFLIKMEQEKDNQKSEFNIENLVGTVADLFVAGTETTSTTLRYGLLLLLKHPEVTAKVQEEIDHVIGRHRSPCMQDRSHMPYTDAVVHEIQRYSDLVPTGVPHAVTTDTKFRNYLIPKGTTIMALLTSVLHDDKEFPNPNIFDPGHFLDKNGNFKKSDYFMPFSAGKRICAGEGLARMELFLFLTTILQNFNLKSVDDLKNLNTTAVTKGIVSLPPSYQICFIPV
In words: Inhibition of CYP2C8 in human liver microsomes. It counts as ADME, Microsome.

Data set [8] has as its system Liver microsomes. Briefly: Intrinsic clearance in rat liver microsomes. It counts as ADME, Microsome.
The nature of data set [9]: Partition coefficient, log P of the compound. The data set is classed as physicochemical. The settings on record: octanol/water.
Data set [10] can be described thus: Cmax in Wistar rat at 3.4 mg/kg, po. It counts as ADME, organism-based. Further details: dose 3.4 mg/kg, route oral. The settings on record: in vivo. The procedure, abridged: as §3
Data set [11] in a line: Cmax in Wistar rat at 3 mg/kg, po after 1 hr. It counts as ADME, organism-based. Further details: dose 3 mg/kg, route oral. Particulars: in vivo. In a few lines: (§4)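 Single oral dose of 3 mg/kg in Wistar rats. Plasma and brain concentrations were followed over time after dosing.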
For a further data set, the target named is Cytochrome P450 2C9 (Homo sapiens, UniProt P11712). Briefly: Inhibition of CYP2C9 in human liver microsomes. The data set is classed as ADME, Microsome.
Data set [12] can be described thus: Volume of distribution at steady state in Wistar rat at 1 mg/kg, iv. The data set is classed as ADME, organism-based. Further details: dose 1 mg/kg, route intravenous. The settings on record: in vivo, read-out: Vdss. The procedure, abridged: as §3
A short description of data set [13]: Half life in Wistar rat at 1 mg/kg, iv. It counts as ADME, organism-based. The arrangement: dose 1 mg/kg, route intravenous. Particulars: in vivo, read-out: beta t1/2 (converted). The procedure, abridged: as §3
Data set [14] in a line: Total clearance in Wistar rat at 1 mg/kg, iv. It counts as ADME, organism-based. Particulars: in vivo. The arrangement: dose 1 mg/kg, route intravenous. The procedure, abridged: as §3
For the next data set, the target named is Cytochrome P450 2E1 (Homo sapiens, UniProt P05181). In words: Inhibition of CYP2E1 in human liver microsomes. The data set is classed as ADME, Microsome.
Data set [15] relates to Liver microsomes. In words: Intrinsic clearance in human liver microsomes. The data set is classed as ADME, Microsome.
Data set [16] relates to Rattus norvegicus. Briefly: Antihyperalgesic activity in rat assessed as reversal of hyperalgesia at 3 mg/kg, po after 1 hr. The data set is classed as functional. The procedure, abridged:
as §2

Data set [17] has as its target Cannabinoid receptor 1 (Rattus norvegicus, UniProt P20272). Briefly: Inhibition of rat CB1 receptor.
A short description of data set [18]: Plasma protein binding. Particulars: human, read-out: PPB. It counts as ADME, cell-free.
The target of the next data set is Cytochrome P450 2C19 (Homo sapiens, UniProt P33261). In words: Inhibition of CYP2C19 in human liver microsomes. It counts as ADME, Microsome.
Data set [19] can be described thus: Bioavailability in Wistar rat at 3.4 mg/kg, po. The data set is classed as ADME, organism-based. Particulars: in vivo. In a few lines:
as §3

Data set [20] can be described thus: Tmax in Wistar rat at 3.4 mg/kg, po. The data set is classed as ADME, organism-based. The arrangement: dose 3.4 mg/kg, route oral. The settings on record: in vivo. The procedure, abridged:
as §3

Another data set deals with Brain. In words: Drug level in brain in Wistar rat after 4 hrs. The data set is classed as ADME, tissue-based. Particulars: in vivo. In a few lines:
as §4

The next data set has as its target T3, Cytochrome P450 1A2 (Homo sapiens, UniProt P05177).
T3 sequence (P05177 whole entry): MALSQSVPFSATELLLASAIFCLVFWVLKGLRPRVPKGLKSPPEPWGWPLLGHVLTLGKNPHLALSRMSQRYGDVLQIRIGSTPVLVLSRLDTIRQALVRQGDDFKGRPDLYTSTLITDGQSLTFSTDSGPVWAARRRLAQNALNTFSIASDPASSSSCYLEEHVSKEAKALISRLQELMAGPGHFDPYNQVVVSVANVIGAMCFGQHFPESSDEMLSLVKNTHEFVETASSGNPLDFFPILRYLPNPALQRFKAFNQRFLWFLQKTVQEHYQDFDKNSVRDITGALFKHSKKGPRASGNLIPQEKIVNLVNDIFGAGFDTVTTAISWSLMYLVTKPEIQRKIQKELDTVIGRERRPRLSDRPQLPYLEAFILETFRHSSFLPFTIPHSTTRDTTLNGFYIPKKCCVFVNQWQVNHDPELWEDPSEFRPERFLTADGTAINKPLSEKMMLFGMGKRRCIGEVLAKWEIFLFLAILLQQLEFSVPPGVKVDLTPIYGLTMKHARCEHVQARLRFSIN
In words: Inhibition of CYP1A2 in human liver microsomes. The data set is classed as ADME, Microsome.

T1 sequence (P34972 whole entry): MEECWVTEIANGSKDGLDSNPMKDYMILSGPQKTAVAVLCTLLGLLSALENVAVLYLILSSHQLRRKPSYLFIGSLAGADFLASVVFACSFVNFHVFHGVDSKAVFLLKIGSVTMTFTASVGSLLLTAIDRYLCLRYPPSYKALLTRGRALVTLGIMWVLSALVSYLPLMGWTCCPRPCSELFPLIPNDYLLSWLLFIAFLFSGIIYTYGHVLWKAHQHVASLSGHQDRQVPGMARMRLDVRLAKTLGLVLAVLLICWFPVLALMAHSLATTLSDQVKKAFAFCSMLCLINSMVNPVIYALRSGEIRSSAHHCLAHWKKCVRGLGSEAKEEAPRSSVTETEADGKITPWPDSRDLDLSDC
Cannabinoid receptor 1 (Homo sapiens, UniProt P21554), sequence (P21554 whole entry): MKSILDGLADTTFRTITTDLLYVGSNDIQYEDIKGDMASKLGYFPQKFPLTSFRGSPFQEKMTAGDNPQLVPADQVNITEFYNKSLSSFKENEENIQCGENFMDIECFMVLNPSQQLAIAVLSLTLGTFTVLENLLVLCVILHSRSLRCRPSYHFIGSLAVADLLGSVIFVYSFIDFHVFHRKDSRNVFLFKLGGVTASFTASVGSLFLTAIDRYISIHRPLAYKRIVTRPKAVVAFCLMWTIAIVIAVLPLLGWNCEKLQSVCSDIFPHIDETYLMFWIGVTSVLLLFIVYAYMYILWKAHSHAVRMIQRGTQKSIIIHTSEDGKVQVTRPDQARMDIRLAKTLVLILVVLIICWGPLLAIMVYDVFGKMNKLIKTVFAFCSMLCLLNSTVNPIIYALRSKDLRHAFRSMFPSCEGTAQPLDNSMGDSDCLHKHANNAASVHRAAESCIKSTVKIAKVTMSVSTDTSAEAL
Cytochrome P450 2C19, sequence (P33261 whole entry): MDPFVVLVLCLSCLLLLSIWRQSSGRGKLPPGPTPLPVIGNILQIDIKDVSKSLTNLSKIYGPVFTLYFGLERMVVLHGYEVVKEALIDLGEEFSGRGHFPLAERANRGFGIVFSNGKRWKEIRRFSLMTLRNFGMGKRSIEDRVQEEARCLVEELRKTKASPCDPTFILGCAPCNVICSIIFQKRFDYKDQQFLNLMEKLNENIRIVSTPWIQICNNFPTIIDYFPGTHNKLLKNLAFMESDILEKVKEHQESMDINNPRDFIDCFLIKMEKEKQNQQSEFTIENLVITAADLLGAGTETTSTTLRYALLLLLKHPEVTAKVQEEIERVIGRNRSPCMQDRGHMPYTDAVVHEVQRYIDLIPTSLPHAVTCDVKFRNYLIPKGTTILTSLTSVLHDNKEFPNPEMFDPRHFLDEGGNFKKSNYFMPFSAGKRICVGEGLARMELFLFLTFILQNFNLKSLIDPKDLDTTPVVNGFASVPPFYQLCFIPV
Cytochrome P450 2C9, sequence (P11712 whole entry): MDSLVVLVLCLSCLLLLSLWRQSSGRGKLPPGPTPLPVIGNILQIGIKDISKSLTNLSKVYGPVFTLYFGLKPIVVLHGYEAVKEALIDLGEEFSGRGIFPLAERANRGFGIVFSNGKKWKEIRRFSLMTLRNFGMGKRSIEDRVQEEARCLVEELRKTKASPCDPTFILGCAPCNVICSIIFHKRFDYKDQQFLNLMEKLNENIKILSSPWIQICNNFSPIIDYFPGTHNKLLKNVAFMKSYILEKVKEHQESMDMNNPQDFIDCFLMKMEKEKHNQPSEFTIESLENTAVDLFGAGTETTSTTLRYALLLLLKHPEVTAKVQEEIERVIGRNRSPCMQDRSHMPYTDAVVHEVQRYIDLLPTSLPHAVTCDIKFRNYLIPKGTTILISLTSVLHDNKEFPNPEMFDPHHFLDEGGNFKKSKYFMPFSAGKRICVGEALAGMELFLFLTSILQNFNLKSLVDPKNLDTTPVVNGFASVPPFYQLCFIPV
Cytochrome P450 2E1, sequence (P05181 whole entry): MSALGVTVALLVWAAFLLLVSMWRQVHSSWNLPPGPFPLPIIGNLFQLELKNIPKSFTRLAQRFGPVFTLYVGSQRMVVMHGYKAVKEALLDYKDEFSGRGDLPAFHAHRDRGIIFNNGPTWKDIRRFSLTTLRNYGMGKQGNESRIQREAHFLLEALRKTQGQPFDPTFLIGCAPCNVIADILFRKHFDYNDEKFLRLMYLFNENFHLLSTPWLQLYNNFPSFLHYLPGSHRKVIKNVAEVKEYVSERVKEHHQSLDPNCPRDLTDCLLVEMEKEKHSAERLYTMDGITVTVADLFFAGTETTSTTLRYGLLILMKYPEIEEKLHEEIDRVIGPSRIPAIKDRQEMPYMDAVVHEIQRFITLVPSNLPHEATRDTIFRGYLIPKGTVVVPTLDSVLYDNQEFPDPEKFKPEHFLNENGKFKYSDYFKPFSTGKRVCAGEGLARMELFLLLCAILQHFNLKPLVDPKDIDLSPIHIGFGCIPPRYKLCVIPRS
Cannabinoid receptor 1 (Rattus norvegicus, UniProt P20272), sequence (P20272 whole entry): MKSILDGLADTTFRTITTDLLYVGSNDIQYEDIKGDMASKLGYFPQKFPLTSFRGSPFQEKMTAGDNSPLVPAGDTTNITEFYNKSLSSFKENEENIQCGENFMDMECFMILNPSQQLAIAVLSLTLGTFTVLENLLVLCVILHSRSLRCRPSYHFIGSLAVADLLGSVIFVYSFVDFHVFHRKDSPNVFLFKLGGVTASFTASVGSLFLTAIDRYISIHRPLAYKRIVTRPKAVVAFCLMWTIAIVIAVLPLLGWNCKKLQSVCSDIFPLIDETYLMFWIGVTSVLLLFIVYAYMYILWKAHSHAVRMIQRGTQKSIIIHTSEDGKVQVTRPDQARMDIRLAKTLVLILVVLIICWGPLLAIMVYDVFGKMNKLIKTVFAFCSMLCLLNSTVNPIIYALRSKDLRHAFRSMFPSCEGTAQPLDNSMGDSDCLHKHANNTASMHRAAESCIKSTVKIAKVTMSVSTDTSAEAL
Cytochrome P450 3A4, sequence (P08684 whole entry): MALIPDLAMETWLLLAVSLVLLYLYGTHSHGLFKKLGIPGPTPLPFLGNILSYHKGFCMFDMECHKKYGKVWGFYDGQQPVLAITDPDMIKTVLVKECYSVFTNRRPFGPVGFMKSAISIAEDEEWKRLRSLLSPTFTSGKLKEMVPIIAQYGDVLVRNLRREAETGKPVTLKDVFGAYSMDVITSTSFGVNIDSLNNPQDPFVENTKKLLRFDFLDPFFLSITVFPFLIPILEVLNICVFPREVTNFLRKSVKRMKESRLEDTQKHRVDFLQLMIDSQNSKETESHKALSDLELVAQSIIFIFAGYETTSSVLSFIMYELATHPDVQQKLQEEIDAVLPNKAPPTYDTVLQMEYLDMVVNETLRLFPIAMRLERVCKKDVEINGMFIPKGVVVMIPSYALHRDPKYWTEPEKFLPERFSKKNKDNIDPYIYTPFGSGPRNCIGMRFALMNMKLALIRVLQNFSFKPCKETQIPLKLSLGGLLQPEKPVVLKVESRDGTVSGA
Cytochrome P450 2D6, sequence (P10635 whole entry): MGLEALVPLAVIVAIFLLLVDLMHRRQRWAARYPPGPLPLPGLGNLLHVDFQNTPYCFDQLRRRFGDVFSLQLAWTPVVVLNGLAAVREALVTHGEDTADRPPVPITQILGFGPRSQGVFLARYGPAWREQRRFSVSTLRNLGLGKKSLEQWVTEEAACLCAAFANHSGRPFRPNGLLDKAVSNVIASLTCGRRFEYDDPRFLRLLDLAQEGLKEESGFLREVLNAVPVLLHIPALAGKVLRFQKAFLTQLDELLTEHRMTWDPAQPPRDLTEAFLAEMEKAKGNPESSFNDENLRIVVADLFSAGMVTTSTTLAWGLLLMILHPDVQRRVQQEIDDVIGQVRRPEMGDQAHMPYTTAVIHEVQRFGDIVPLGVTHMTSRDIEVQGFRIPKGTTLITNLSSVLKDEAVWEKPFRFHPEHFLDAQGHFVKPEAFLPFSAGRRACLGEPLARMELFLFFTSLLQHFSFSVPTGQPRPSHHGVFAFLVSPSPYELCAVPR

With `CCCCCCC(C)(C)c1ccc([C@@H]2C[C@H](O)CC[C@H]2CCCO)c(O)c1` [CP-55940], the Emax on Cannabinoid receptor 2 [1] worked out at 100%. Further, the D50 in the data set filed under Rattus norvegicus [2] was 0.08 mg/kg.
For the molecule `CCCOc1ccc(C(=O)c2cccc3ccccc23)c2ccccc12`, the IC50 on Cannabinoid receptor 1 [3] is 300 nM; on Cannabinoid receptor 2 [4] it was 90 nM.
On to `CCCCOc1ccc(C(=O)c2cccc3ccccc23)c2ccccc12`, for which the 50% inhibitory concentration (IC50) at Cannabinoid receptor 1 [3] came out at 48 nM; on Cannabinoid receptor 2 [4], 85 nM.
Take `CCCCCNc1ccc(C(=O)c2cccc3ccccc23)c2ccccc12`: the IC50 amounted to 25 nM on Cannabinoid receptor 1 [3] and 120 nM on Cannabinoid receptor 2 [4].
For `O=C(c1cccc2ccccc12)c1ccc(OCCc2ccccc2)c2ccccc12` the same measures were 930 nM and 2000 nM.
As to `Cc1c(C(=O)c2cccc3ccccc23)c2cccc3c2n1[C@H](CN1CCOCC1)CO3` [WIN-552122], the maximal response (Emax) on Cannabinoid receptor 2 [1] stood at 96.9%. Besides, the D50 in the data set filed under Rattus norvegicus [2] is 0.52 mg/kg.
`CCCCCCOc1ccc(C(=O)c2cccc3ccccc23)c2ccccc12`: the concentration for half-maximal inhibition (IC50) on Cannabinoid receptor 1 [3] was determined as 160 nM; at Cannabinoid receptor 2 [4], 660 nM.
Consider `CCCCCOc1ccc(C(=O)c2cccc3ccccc23)c2ccccc12`, for which the half-maximal inhibitory concentration (IC50) against Cytochrome P450 2D6 is over 200000 nM; against Cytochrome P450 3A4, over 200000 nM; against Cytochrome P450 2C8 it was over 200000 nM; on Cytochrome P450 2C9, 80800 nM; at Cannabinoid receptor 2 [4], 98 nM; on Cytochrome P450 2E1, over 200000 nM. In addition, the 50% inhibitory concentration (IC50) against Cannabinoid receptor 1 [17] was 22 nM; against Cytochrome P450 2C19 it was over 200000 nM; against Cytochrome P450 1A2 it was over 200000 nM. Further, the results for the AUC(0-inf) in [5] and in data set [6] were 5.72 µM·h and 8.39 µM·h, respectively. Also, the Emax at Cannabinoid receptor 2 [1] was determined as 88.4%. The 50% effective concentration (EC50) on Cannabinoid receptor 2 [7] worked out at 27.9 nM. The CL with Liver microsomes [8] and in the data set with Liver microsomes [15] was under 5 µL/min in each case. In [9], this molecule displayed a log partition coefficient (logP) of 6.85. Also, the Cmax came to 1600 nM in data set [10] and 1130 nM in data set [11]. In data set [12], the Vd amounted to 9.6 L/kg. Besides, in [13], the half-life was 64.6 h. Besides, the clearance in data set [14] stood at 8 mL/min/kg. Also, the D50 in the data set listed under Rattus norvegicus [2] was 0.17 mg/kg. Besides, the Activity in the data set with Rattus norvegicus [16] is 90%. The fraction unbound in data set [18] was under 0.01. In data set [19], this molecule yielded a bioavailability of 43%. Further, the Tmax in data set [20] came to 1 h. Besides, the Drug uptake with Brain turned out to be 0.24 µmol/kg.
